Bioassay records from PubChem.
PHOSPHO1 inh – PubChem AID 1565; Phosphoethanolamine/phosphocholine phosphatase (Homo sapiens), Q8TCT1; recombinant PHOSPHO1, absorbance phosphatase assay; inhibition, % at 13.3 µM; 290,000 compounds, 1.1% hits; in the data active = inhibition above about 60%
ABCG2 block – ABCG2 efflux pump inhibitors, primary screen, multiplex with ABCB1, IgMXP3 cells, flow cytometry | Broad substrate specificity ATP-binding cassette transporter ABCG2 (Homo sapiens), Q9UNQ0 | JC-1 efflux | inhibition, % at 6.6 µM | 190,000 compounds, 0.1% hits | AID 1325, 2008;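 active = inhibition above 80%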;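 also: 0% = DMSO and 100% = nicardipine control wells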
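Test system: IgMXP3 (ABCG2) plus far-red-tagged CCRF-Adr (ABCB1) cells. Reagent: JC-1 dye as substrate. Timing: 10 min exposure at 25 °C with rotation, no wash. Measured by: flow cytometric JC-1 green MFI at 530 nm. Read-out: percent efflux inhibition, scaled nicardipine 100% to DMSO 0%. Control set: nicardipine and DMSO wells.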
PKD1 kinase inh – inhibitors of human PKD1 kinase, biochemical, fluorescence polarization. PKD1 kinase fluorescence polarization assay. Serine/threonine-protein kinase D1 (Homo sapiens), Q15139. 200,000 compounds, 0.056% hits. AID 797, 2007. inhibition, % (concentration not given with the values); in the data active = inhibition above about 50%
ABCB1 inh – ABCB1 efflux pump inhibitors, primary screen, cell-based, multiplex, flow cytometry, ABCG2 counter-screen; ATP-dependent translocase ABCB1 (Homo sapiens), P08183; CCRF-Adr cells, JC-1 efflux; inhibition, % at 6.6 µM; 190,000 compounds, 0.067% hits; AID 1326, 2008; in the data active = inhibition above about 40%;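 also: 0% = vehicle and 100% = reference inhibitor; higher value means more JC-1 retained so stronger ABCB1 efflux block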
HSV replic up – enhancers of HSV replication in host cells, fold increase, host cell viability; HSV replication augmentation in cells; maximum fold increase; 220,000 compounds, 0.005% hits; AID 1956, 2009; in the data active = maximum fold increase above about 1.5; inconclusive = no clear call, values can overlap the other calls; tested in PC3 cells
p47phox inh – p47phox/p22phox peptide binding inhibitors, primary screen, biochemical, uHTS, NADPH oxidase regulatory subunit. Neutrophil cytosol factor 1 (Homo sapiens), P14598. fluorescence polarization, 2 h. inhibition, % at 24.7 µM. 220,000 compounds, 0.53% hits. AID 1274, 2008;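 active = inhibition above about 30%, limit read from the data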;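 also: 0% = p47phox with labelled peptide and 100% = labelled peptide alone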
Target sequence (P14598 whole entry, looked up): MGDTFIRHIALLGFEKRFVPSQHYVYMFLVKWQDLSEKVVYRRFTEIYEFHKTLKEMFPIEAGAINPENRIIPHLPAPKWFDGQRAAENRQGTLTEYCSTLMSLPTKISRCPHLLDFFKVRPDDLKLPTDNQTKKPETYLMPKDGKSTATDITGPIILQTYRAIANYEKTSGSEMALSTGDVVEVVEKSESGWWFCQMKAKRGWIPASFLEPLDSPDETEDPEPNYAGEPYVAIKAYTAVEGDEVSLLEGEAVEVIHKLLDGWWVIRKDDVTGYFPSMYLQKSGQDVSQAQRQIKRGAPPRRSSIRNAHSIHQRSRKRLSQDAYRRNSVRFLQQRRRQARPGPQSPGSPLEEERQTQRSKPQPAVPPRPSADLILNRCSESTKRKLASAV
Starred values were filed as active, the others as inactive; i = inactive; ? = inconclusive; . = not tested or not shown. A selection: hits, their analogues and other compounds. The true share with any hit is near 1.6%.

SMILES	PHOSPHO1 inh	ABCG2 block	PKD1 kinase inh	ABCB1 inh	HSV replic up	p47phox inh
Cc1nn(-c2nnc(C)c(=O)[nH]2)c(C)c1SCC(=O)Nc1ccc(C(C)C)cc1	62*	-1	-10	0	i	12
O=[N+]([O-])c1cc(-n2cnnn2)ccc1N1CCC(Cc2ccccc2)CC1	-23	6	-4	1	i	-5
O=C(NCCNS(=O)(=O)c1ccccc1)c1cc(OCC(F)(F)F)ccc1OCC(F)(F)F	62*	3	0	0	i	-15
CCOC(=O)CNC(=O)CSc1nc2cccnc2n1C	11	2	-5	1	i	-2
Cc1csc(SCC(=O)c2ccc(S(=O)(=O)N3CCOCC3)cc2)n1	78*	0	-3	0	i	-3
CCN1CCCc2cc(CN(CCN3CCOCC3)C(=O)Nc3ccc(C)c(C)c3)ccc21	20	54	2	23	i	12
O=C1c2cccc3c([N+](=O)[O-])ccc(c23)C(=O)N1c1ccc(Cl)cn1	93*	8	-9	2	.	13
COc1ccc(/C=C2\SC(=S)N(CC3CCCO3)C2=O)cc1 (stereo not drawn)	4	.	.	.	i	-7
COc1ccc(N2CCN(C(=O)c3ccccc3NS(=O)(=O)c3ccc(C)cc3)CC2)cc1	56	.	.	.	.	.
C=C(C)c1cccc(C(C)(C)NC(=O)N(C)C2CCN(C)CC2)c1	16	3	0	0	i	110*
CC(C)Cc1ccc(/C(=N/O)C(=O)O)s1	-15	-1	-13	0	i	58*
COc1cc(NC(=S)NCc2cccnc2)cc(OC)c1	-6	6	-1	0	i	-10
CCN(CC)C(=O)COc1ccc(C=O)cc1OC	0	-3	-11	-9	i	5
N#C/C(=N\Nc1cccc(C(F)(F)F)c1)C(=O)c1ccsc1	21	.	.	.	i	-12
Cc1nn(C(=O)N(C)C)c(C)c1CN1C(=O)c2ccccc2C1=O	24	.	.	.	.	.
CNC(=S)NNC(=O)c1cccn(Cc2cccc(C(F)(F)F)c2)c1=O	-144	.	.	.	.	.
CN1c2ccsc2C(O)=C(C(=S)Nc2ccc(F)c(Cl)c2)S1(=O)=O	92*	31	-2	-1	i	-6
Cc1ccc(C)n1-c1nc(=S)[nH][nH]1	102*	-2	-2	0	i	-14
Cn1nc(CC(=O)N2CCN(c3ccccc3)CC2)c2ccccc2c1=O	16	4	5	1	i	1
COc1ccccc1/C=C/CN1CCC(n2nccc2NC(=O)C2CC2)CC1	63*	.	.	.	.	.
O=C1/C(=C\c2ccc(-c3ccccc3Cl)o2)SC(=S)N1CC1CCCO1 (stereo not drawn)	81*	-2	-8	-1	i	-27
CCOC(=O)N1CCC(NC(=O)CS(=O)Cc2nc(-c3ccccc3C)oc2C)CC1 (stereo not drawn)	21	.	.	.	.	.
Cc1ccc(OCC(=O)NCCCNC(=O)c2ccccn2)cc1C	8	.	.	.	.	.
CCCn1cc(SCC(=O)Nc2ccc3c(c2)OCO3)c2ccccc21	-30	-4	15	-2	i	-16
C=CCNC(=S)NNC(=O)c1ccc(OCC(C)C)cc1	60*	2	-7	0	i	-13
SMILES	PHOSPHO1 inh	ABCG2 block	PKD1 kinase inh	ABCB1 inh	HSV replic up	p47phox inh
CCOC(=O)C1=C(CSc2nc(C)ccc2C#N)OC(N)=C(C#N)C1c1cccc(OC)c1OC (stereo not drawn)	76*	3	2	5	?	-43
O=C(O)CSc1ncccn1	8	-2	-7	0	i	2
O=C(NNc1cccc(Cl)n1)Nc1ccc(F)cc1	-40	-2	-3	-1	i	-8
COc1ccccc1NC(=O)C(=O)N/N=C/c1cccs1	-4	2	0	0	i	2
CCOc1ccccc1NC(=S)NCc1ccco1	82*	2	-6	0	i	-1
Brc1cccc(-c2nnc3sc(CNCc4ccco4)cn23)c1	83*	3	2	0	i	-20
CC(C)(C)N(Cc1ccccc1)C(=O)COC(=O)CN1C(=O)NC2(CCCC2)C1=O	26	.	.	.	.	.
Cc1ccc(NC(=S)N(CCCN2CCCC2)Cc2cccn2Cc2ccc(Cl)cc2)cc1C	-15	2	0	1	i	5
COc1cc(NC(=O)c2ccc(Cl)cc2)c(Cl)cc1NC(=O)c1cccnc1	63*	.	.	.	.	.
C=CCOC(=O)C1=C(C)NC(=O)NC1c1cc(Cl)cc(Cl)c1OC (stereo not drawn)	9	.	.	.	.	.
COc1cccc(CNC(=O)C(C)n2ccc3cc(S(=O)(=O)N4CCCCCC4)ccc32)c1 (stereo not drawn)	18	.	.	.	.	.
C=CCn1c(-c2csc3ccccc23)n[nH]c1=S	102*	0	-4	0	i	-7
CCn1c(O)c(C=Nc2ccccc2)oc1=S	103*	-1	0	-2	i	-10
O=c1[nH]c2ccc(S(=O)(=O)Nc3ccccc3O)cc2[nH]1	13	.	.	.	.	.
CC1CCN(S(=O)(=O)c2ccc(C(=O)Nc3nnc(C4=COCCO4)o3)cc2)CC1	3	.	.	.	.	.
COc1ccc(/C=N/NC(=O)c2ccccc2)cc1CN1CCN(c2ccc(F)cc2)CC1	-18	2	-1	6	.	-4
O=C1CCCCC1Sc1nnc(Cc2cccs2)n1CCc1ccccc1 (stereo not drawn)	71*	0	-15	0	i	-8
CC(C)CCn1c(SCc2ccc(Cl)cc2)nc2c1c(=O)[nH]c(=O)n2C	61*	3	-17	-1	i	-8
C=CCn1c(Cc2cccs2)nnc1SCC(=O)c1cccc(Br)c1	68*	1	-3	1	i	-56
O=C(Nc1ccnn1C1CCN(Cc2cc3ccccc3[nH]2)CC1)C1CCOC1 (stereo not drawn)	8	.	.	.	.	.
O=C(O)C1CCC(=O)N1C(=O)OCc1ccccc1 (stereo not drawn)	20	.	.	.	i	-11
COc1ccc(CNCc2c(F)cccc2F)cc1OC	19	.	.	.	.	.
C#CCOCCOCCOCCNc1nc(N2CCN(C(=O)[C@H](CCCCN)n3cc([C@@H](N)CO)nn3)CC2)nc(N2CCN(C(=O)[C@H](Cc3cc4ccccc4[nH]3)n3cc([C@@H](N)CO)nn3)CC2)n1	22	.	.	.	.	39*
CCc1[nH]c(=O)c(C#N)c2c1CCCC2	-13	1	-1	0	.	33*
CCCCNC(=S)NNC(=O)c1csc2ccccc12	62*	2	-2	0	i	-12
Cn1c(=O)c2c(-c3ccccc3)n(C3CCCCC3)cc2n(C)c1=O	-5	3	-3	1	i	57*
O=S(=O)(c1ccc(Br)cc1)N1CCN=C1SCc1cccc(F)c1	27	.	.	.	.	.
O=C(CSc1nnc(-c2cc3ccccc3cc2O)n1Cc1ccco1)c1ccc(F)cc1	81*	1	1	1	i	-12
